ChEMBL document CHEMBL1275408, “A chemical genomic screen in Saccharomyces cerevisiae reveals a role for diphthamidation of translation elongation factor 2 in inhibition of protein synthesis by sordarin” (2008)
Activity calls are given as the source filed them.

Tests used:
Saccharomyces cerevisiae [1] = test: Antifungal activity against Saccharomyces cerevisiae BY4741 harboring MIP1 YOR330C mutant gene by spectrophotometry; format: functional
Procedure, shortened: (§1)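 Screen of BY4741 KanMX4 deletion strains pre-grown 3 days at 28°C in YPD with G418 (150 mg/liter), then pinned into liquid SC containing GM193663. The sensitivity screen used 2 ng/ml; the resistance screen used 62.5 ng/ml, with validation at 62.5, 125 and 500 ng/ml. OD595 was read every 24 h over 5 days at 28°C. Growth was scored relative to wild type and to drug-free controls. Retests were at least in duplicate.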

Saccharomyces cerevisiae [2] = test: Antifungal activity against Saccharomyces cerevisiae BY4741 harboring RPS4A YJR145C mutant gene by spectrophotometry; format: functional
Procedure, shortened: (§2)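 Haploid MATa BY4741 KanMX4 deletion strains pinned from frozen stocks into YPD + G418 (150 mg/liter), grown 3 days at 28°C to confluence, then pin-replicated into SC liquid with no drug or sordarin derivative GM193663 (2 ng/ml sensitivity; 62.5 ng/ml resistance). 28°C, OD595 read every 24 h for 5 days; growth scored relative to wild type on same plate and to untreated mutant.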

Saccharomyces cerevisiae [3] = test: Antifungal activity against Saccharomyces cerevisiae BY4741 harboring DHH1 YDL160C mutant gene by spectrophotometry; format: functional; procedure, shortened: as §1
Saccharomyces cerevisiae [4] = test: Antifungal activity against Saccharomyces cerevisiae BY4741 harboring DAL7 YIR031C mutant gene by spectrophotometry; format: functional; procedure, shortened: as §1
Saccharomyces cerevisiae [5] = test: Antifungal activity against Saccharomyces cerevisiae BY4741 harboring YOL079W mutation in unknown gene by spectrophotometry; format: functional
Procedure, shortened: (§3)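 Deletion strains from the nonessential haploid MATa BY4741 collection (KanMX4 replacement) were grown in YPD with G418 at 28°C for 3 days, then pinned into liquid SC with or without sordarin derivative GM193663 (2 ng/ml for sensitivity, 62.5 ng/ml for resistance). Cultures were kept at 28°C and read at OD595 every 24 h for 5 days. Growth was scored against wild type on the same plate and against the drug-free control. Hits were retested at least in duplicate.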

Saccharomyces cerevisiae [6] = test: Antifungal activity against Saccharomyces cerevisiae BY4741 harboring YBR099C mutation by spectrophotometry; format: functional; procedure, shortened: as §2
Saccharomyces cerevisiae [7] = test: Antifungal activity against Saccharomyces cerevisiae BY4741 harboring RAM1 YDL090C mutant gene by spectrophotometry; format: functional; procedure, shortened: as §2
Saccharomyces cerevisiae [8] = test: Antifungal activity against Saccharomyces cerevisiae BY4741 harboring STE1 YDR410C mutant gene by spectrophotometry; format: functional; procedure, shortened: as §2
Saccharomyces cerevisiae [9] = test: Antifungal activity against Saccharomyces cerevisiae BY4741 harboring YDR020C mutation in unknown gene by spectrophotometry; format: functional; procedure, shortened: as §2
Saccharomyces cerevisiae [10] = test: Antifungal activity against Saccharomyces cerevisiae BY4741 harboring SUR2 YDR297W mutant gene by spectrophotometry; format: functional; procedure, shortened: as §2
Saccharomyces cerevisiae [11] = test: Antifungal activity against Saccharomyces cerevisiae BY4741 harboring UBX3 YDL091C mutant gene by spectrophotometry; format: functional; procedure, shortened: as §2
Saccharomyces cerevisiae [12] = test: Antifungal activity against Saccharomyces cerevisiae BY4741 harboring IBD2 YNL164C mutant gene by spectrophotometry; format: functional; procedure, shortened: as §1
Saccharomyces cerevisiae [13] = test: Antifungal activity against Saccharomyces cerevisiae BY4741 harboring DPH5 YLR172C mutant gene by spectrophotometry; format: functional; procedure, shortened: as §1
Saccharomyces cerevisiae [14] = test: Antifungal activity against Saccharomyces cerevisiae BY4741 harboring RPL16B YNL069C mutant gene by spectrophotometry; format: functional; procedure, shortened: as §2
Saccharomyces cerevisiae [15] = test: Antifungal activity against Saccharomyces cerevisiae BY4741 harboring QRI7 YDL104C mutant gene by spectrophotometry; format: functional; procedure, shortened: as §2
Saccharomyces cerevisiae [16] = test: Antifungal activity against Saccharomyces cerevisiae BY4741 harboring YBL100C mutation assessed as reduction in fungal growth at 2 ng/ml by spectrophotometry; format: functional, organism-based
Procedure, shortened: (§4)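 Deletion strains (BY4741 background) pre-grown 3 days at 28°C in YPD + G418 (150 mg/liter), then pin-replicated into SC liquid containing 2 ng/ml GM193663 or no drug. 28°C, OD595 every 24 h over 5 days; growth scored against wild type on same plate and against drug-free mutant control; hits retested at least in duplicate at 2 ng/ml.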

Saccharomyces cerevisiae [17] = test: Antifungal activity against Saccharomyces cerevisiae BY4741 harboring LDB17 YDL146W mutant gene by spectrophotometry; format: functional; procedure, shortened: as §1
Saccharomyces cerevisiae [18] = test: Antifungal activity against Saccharomyces cerevisiae BY4741 harboring MHP1 YJL042W mutant gene by spectrophotometry; format: functional; procedure, shortened: as §1
Saccharomyces cerevisiae [19] = test: Antifungal activity against Saccharomyces cerevisiae BY4741 harboring ADY3 YDL239C mutant gene by spectrophotometry; format: functional; procedure, shortened: as §1
Saccharomyces cerevisiae [20] = test: Antifungal activity against Saccharomyces cerevisiae BY4741 harboring MRPL37 YBR268W mutant gene by spectrophotometry; format: functional; procedure, shortened: as §2
Saccharomyces cerevisiae [21] = test: Antifungal activity against Saccharomyces cerevisiae BY4741 harboring MRPL11 YDL202W mutant gene by spectrophotometry; format: functional; procedure, shortened: as §2
Saccharomyces cerevisiae [22] = test: Antifungal activity against Saccharomyces cerevisiae BY4741 harboring GRR1 YJR090C mutant gene by spectrophotometry; format: functional; procedure, shortened: as §1
Saccharomyces cerevisiae [23] = test: Antifungal activity against Saccharomyces cerevisiae BY4741 harboring NOT5 YPR072W mutant gene assessed as reduction in fungal growth at 2 ng/ml by spectrophotometry; format: functional, organism-based; procedure, shortened: as §4
Saccharomyces cerevisiae [24] = test: Antifungal activity against Saccharomyces cerevisiae BY4741 harboring MTF1 YMR228W mutant gene by spectrophotometry; format: functional; procedure, shortened: as §2
Saccharomyces cerevisiae [25] = test: Antifungal activity against Saccharomyces cerevisiae BY4741 harboring HMI1 YOL095C mutant gene by spectrophotometry; format: functional; procedure, shortened: as §1
Saccharomyces cerevisiae [26] = test: Antifungal activity against Saccharomyces cerevisiae BY4741 harboring QRI5 YLR204W mutant gene by spectrophotometry; format: functional; procedure, shortened: as §2
Saccharomyces cerevisiae [27] = test: Antifungal activity against Saccharomyces cerevisiae BY4741 harboring RMD9 YGL107C mutant gene by spectrophotometry; format: functional; procedure, shortened: as §2
Saccharomyces cerevisiae [28] = test: Antifungal activity against Saccharomyces cerevisiae BY4741 harboring MGT1 YDL200C mutant gene by spectrophotometry; format: functional; procedure, shortened: as §1
Saccharomyces cerevisiae [29] = test: Antifungal activity against Saccharomyces cerevisiae BY4741 harboring ARN2 YHL047C mutant gene by spectrophotometry; format: functional; procedure, shortened: as §1
Saccharomyces cerevisiae [30] = test: Antifungal activity against Saccharomyces cerevisiae BY4741 harboring PTP3 YER075C mutant gene by spectrophotometry; format: functional; procedure, shortened: as §2
Saccharomyces cerevisiae [31] = test: Antifungal activity against Saccharomyces cerevisiae BY4741 harboring YHR151C mutation in unknown gene by spectrophotometry; format: functional; procedure, shortened: as §3
Saccharomyces cerevisiae [32] = test: Antifungal activity against Saccharomyces cerevisiae BY4741 harboring MRPL36 YBR122C mutant gene by spectrophotometry; format: functional; procedure, shortened: as §2
Saccharomyces cerevisiae [33] = test: Antifungal activity against Saccharomyces cerevisiae BY4741 harboring EAF3 YPR023C mutant gene by spectrophotometry; format: functional; procedure, shortened: as §1
Saccharomyces cerevisiae [34] = test: Antifungal activity against Saccharomyces cerevisiae BY4741 harboring KTR7 YIL085C mutant gene by spectrophotometry; format: functional; procedure, shortened: as §1
Saccharomyces cerevisiae [35] = test: Antifungal activity against Saccharomyces cerevisiae BY4741 harboring RSM19 YNR037C mutant gene by spectrophotometry; format: functional; procedure, shortened: as §2
Saccharomyces cerevisiae [36] = test: Antifungal activity against Saccharomyces cerevisiae BY4741 harboring MIP6 YHR015W mutant gene by spectrophotometry; format: functional; procedure, shortened: as §1
Saccharomyces cerevisiae [37] = test: Antifungal activity against Saccharomyces cerevisiae BY4741 harboring BUD9 YGR041W mutant gene by spectrophotometry; format: functional; procedure, shortened: as §1
Saccharomyces cerevisiae [38] = test: Antifungal activity against Saccharomyces cerevisiae BY4741 harboring FMP35 YIL157C mutant gene by spectrophotometry; format: functional; procedure, shortened: as §1
Saccharomyces cerevisiae [39] = test: Antifungal activity against Saccharomyces cerevisiae BY4741 harboring ECM3 YOR092W mutant gene by spectrophotometry; format: functional; procedure, shortened: as §1

CO[C@H]1[C@@H](O)[C@H](O)[C@H](OC[C@@]23C[C@@H]4[C@H](C)CC[C@H]4[C@@]4(C=O)CC2C=C(C(C)C)[C@@]34C(=O)O)O[C@@H]1C [SORDARIN]
> 0.5 µg/mL: MIC (Saccharomyces cerevisiae [1]) | MIC (Saccharomyces cerevisiae [5]) | MIC (Saccharomyces cerevisiae [6]) | MIC (Saccharomyces cerevisiae [7]) | MIC (Saccharomyces cerevisiae [9]) | MIC (Saccharomyces cerevisiae [11]) | MIC (Saccharomyces cerevisiae [12]) | MIC (Saccharomyces cerevisiae [13]) | MIC (Saccharomyces cerevisiae [20]) | MIC (Saccharomyces cerevisiae [22]) | MIC (Saccharomyces cerevisiae [29]) | MIC (Saccharomyces cerevisiae [31]) | MIC (Saccharomyces cerevisiae [32]) | MIC (Saccharomyces cerevisiae [33]) | MIC (Saccharomyces cerevisiae [34]) | MIC (Saccharomyces cerevisiae [35]) | MIC (Saccharomyces cerevisiae [36]) | MIC (Saccharomyces cerevisiae [38])
> 0.0625 µg/mL: MIC (Saccharomyces cerevisiae [2]) | MIC (Saccharomyces cerevisiae [10]) | MIC (Saccharomyces cerevisiae [19]) | MIC (Saccharomyces cerevisiae [21])
> 0.125 µg/mL: MIC (Saccharomyces cerevisiae [3]) | MIC (Saccharomyces cerevisiae [4]) | MIC (Saccharomyces cerevisiae [8]) | MIC (Saccharomyces cerevisiae [14]) | MIC (Saccharomyces cerevisiae [15]) | MIC (Saccharomyces cerevisiae [17]) | MIC (Saccharomyces cerevisiae [18]) | MIC (Saccharomyces cerevisiae [24]) | MIC (Saccharomyces cerevisiae [25]) | MIC (Saccharomyces cerevisiae [26]) | MIC (Saccharomyces cerevisiae [27]) | MIC (Saccharomyces cerevisiae [28]) | MIC (Saccharomyces cerevisiae [30]) | MIC (Saccharomyces cerevisiae [37]) | MIC (Saccharomyces cerevisiae [39])
active: Activity (Saccharomyces cerevisiae [16]) | Activity (Saccharomyces cerevisiae [23])
